Legend:
[1] = Selectivity index, ratio of CC50 for MDBK cells to EC50 for BVDV NADL infected in MDBK cells
Method in brief: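 MDBK cells infected with BVDV NADL at MOI 1, 1 h at 37 °C, washed, then compounds at 0.1–100 μM. Media harvested at 22 h, plaque-titrated on MDBK under 1% methylcellulose for 3 days, neutral red or direct count. EC50 from yield curves; MTT CC50 in uninfected MDBK; SI = CC50/EC50.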

[2] = Cytotoxicity against MDBK cells assessed as cell viability by MTT assay; assay type: cell-based, Bos taurus; settings: cattle
[3] = Antiviral activity against 1 MOI BVDV NADL infected in MDBK cells assessed as reduction in viral titer after 22 hrs; assay type: functional, cell-based, Bovine viral diarrhea virus 1-NADL
Method in brief: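 MDBK cells (2×10^5) infected 24 h after seeding with BVDV NADL at MOI 1, with 1 h adsorption at 37 °C. Washed, then compounds at 0.1–100 μM. Media harvested 22 h post-infection and plaque-titrated on MDBK under 1% methylcellulose for 3 days. Plaques counted directly or after neutral red staining. EC50 from dose–response curves, mean of 3 independent experiments.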

[4] = Cytotoxicity against BHK cells assessed as cell viability by MTT assay; assay type: cell-based, Mesocricetus auratus; settings: hamster
[5] = Selectivity index, ratio of CC50 for BHK cells to EC50 for DENV-2 NGC infected in BHK cells
Method in brief: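 BHK cells infected with DENV-2 New Guinea C at MOI 0.01 for 1 h, then compounds at 0.1–100 μM for 48 h at 37 °C. Supernatant titrated on Vero cells under 0.5% methylcellulose, 3–5 days; foci by 4G2 immunostaining or crystal violet plaques. EC50 from yield curves; MTT CC50 in uninfected BHK; SI = CC50/EC50.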

dengue virus type 2 = test: Antiviral activity against 0.01 MOI DENV-2 NGC infected in BHK cells assessed as reduction in viral titer after 48 hrs; assay type: functional, organism-based
Method in brief: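 BHK cells infected with DENV-2 New Guinea C at MOI 0.01 for 1 h. Inoculum removed, then compounds at 0.1–100 μM for 48 h at 37 °C. Supernatants titrated on Vero monolayers as 10-fold dilutions under 0.5% methylcellulose for 3–5 days. Foci detected by 4G2 immunostaining or crystal violet plaques. EC50 from dose–response curves, mean of 3 independent experiments.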

[6] = Bovine viral diarrhea virus isolates and strains, MDBK, 22 h

Compound | Ratio CC50/EC50 [1] | CC50 [2] | EC50 [3, 6] | CC50 [4] | Ratio CC50/EC50 [5] | EC50 (dengue virus type 2) | EC50 ([3]; mdbk)
CCCCCCCCCN1C[C@H](O)[C@@H](O)[C@H](O)[C@H]1CO | 318 | 350 µM | 1.1 µM |  |  |  | 
Cc1ccc(C(C)(C)C)c(OCCCCCCN2C[C@H](O)[C@@H](O)[C@H](O)[C@H]2CO)c1 | 142 | 85 µM | 0.6 µM |  |  |  | 
CCC1CCCCC1OCCCCCCN1C[C@H](O)[C@@H](O)[C@H](O)[C@H]1CO (stereo partly drawn) | 300 | 450 µM | 1.5 µM |  |  |  | 
Cc1ccc(C(C)C)cc1OCCCCCCN1C[C@H](O)[C@@H](O)[C@H](O)[C@H]1CO | 129 | 90 µM | 0.7 µM |  |  |  | 
CC(C)C(OCCCCCCN1C[C@H](O)[C@@H](O)[C@H](O)[C@H]1CO)C(C)C | >67 | > 500 µM | 7.5 µM |  |  |  | 
CCCOc1ccccc1CCCN1C[C@H](O)[C@@H](O)[C@H](O)[C@H]1CO | >625 | > 500 µM | 0.8 µM | > 500 µM | >156 | 3.2 µM | 
CC1CCC(OCCCCCCN2C[C@H](O)[C@@H](O)[C@H](O)[C@H]2CO)CC1C (stereo partly drawn) | >143 | > 500 µM | 3.5 µM | > 500 µM | > 1250 | 0.4 µM | 
OC[C@@H]1[C@@H](O)[C@H](O)[C@@H](O)CN1CCCCCCOc1cccnc1 | >200 | > 500 µM | 2.5 µM |  |  |  | 
Cc1ccc(C(C)C)c(OCCCCCCN2C[C@H](O)[C@@H](O)[C@H](O)[C@H]2CO)c1 | 103 | 62 µM | 0.6 µM |  |  |  | 
OC[C@@H]1[C@@H](O)[C@H](O)[C@@H](O)CN1CCCCCCOC1CCCC1 | >1667 | > 500 µM | 0.3 µM | > 500 µM | >357 | 1.4 µM | 
OC[C@@H]1[C@@H](O)[C@H](O)[C@@H](O)CN1CCCCCCOc1ccccc1C(F)(F)F | >500 | > 500 µM | 1 µM |  |  |  | 
OC[C@@H]1[C@@H](O)[C@H](O)[C@@H](O)CN1CCC#CCCOc1cc(F)ccc1F | >11 | > 500 µM | 47 µM | > 500 µM | >25 | 20 µM | 
CCCC1CCCCC1OCCCCCCN1C[C@H](O)[C@@H](O)[C@H](O)[C@H]1CO (stereo partly drawn) | 300 | 150 µM | 0.5 µM |  |  |  | 
CCC1CCC(OCCCCCCN2C[C@H](O)[C@@H](O)[C@H](O)[C@H]2CO)CC1 (stereo partly drawn) | >1250 | > 500 µM | 0.4 µM | 475 µM | 1583 | 0.3 µM | 
CC1CCCC(OCCCCCCN2C[C@H](O)[C@@H](O)[C@H](O)[C@H]2CO)C1C (stereo partly drawn) | >417 | > 500 µM | 1.2 µM |  |  |  | 
OC[C@@H]1[C@@H](O)[C@H](O)[C@@H](O)CN1CCCc1ccc(OC2CCCCC2)cc1 | 54 | 295 µM | 5.5 µM |  |  |  | 
OC[C@@H]1[C@@H](O)[C@H](O)[C@@H](O)CN1CCCCCCOc1ccc(C(F)(F)F)cc1 | >455 | > 500 µM | 1.1 µM | 470 µM | 362 | 1.3 µM | 
OC[C@@H]1[C@@H](O)[C@H](O)[C@@H](O)CN1CCCCCCOc1ccccc1F | >179 | > 500 µM | 2.8 µM |  |  |  | 
OC[C@@H]1[C@@H](O)[C@H](O)[C@@H](O)CN1CCCCCCOc1c(F)c(F)c(F)c(F)c1F | >500 | > 500 µM | 1 µM | > 500 µM | >294 | 1.7 µM | 
OC[C@@H]1[C@@H](O)[C@H](O)[C@@H](O)CN1CCCCCCOc1ccc(F)cc1 | >1667 | > 500 µM | 0.3 µM | > 500 µM | >455 | 1.1 µM | 

Compound | Ratio CC50/EC50 [1] | CC50 [2] | EC50 [3, 6] | CC50 [4] | Ratio CC50/EC50 [5] | EC50 (dengue virus type 2) | EC50 ([3]; mdbk)
OC[C@@H]1[C@@H](O)[C@H](O)[C@@H](O)CN1CCCCCCOc1ccccc1 | >556 | > 500 µM | 0.9 µM | > 500 µM | >294 | 1.7 µM | 
OC[C@@H]1[C@@H](O)[C@H](O)[C@@H](O)CN1CC/C=C/CCOc1cc(F)ccc1F | >556 |  | 0.9 µM | > 500 µM | >227 | 2.2 µM | 
OC[C@@H]1[C@@H](O)[C@H](O)[C@@H](O)CN1CCCCCCOc1cc(Cl)ccc1Cl | 213 | 320 µM | 1.5 µM |  |  |  | 
OC[C@@H]1[C@@H](O)[C@H](O)[C@@H](O)CN1CCCc1cccc(OC2CCCCC2)c1 | 111 | 390 µM | 3.5 µM |  |  |  | 
OC[C@@H]1[C@@H](O)[C@H](O)[C@@H](O)CN1CC/C=C\CCOc1cc(F)ccc1F | >250 | > 500 µM | 2 µM |  | >59 | 8.5 µM | 
CC1CC(OCCCCCCN2C[C@H](O)[C@@H](O)[C@H](O)[C@H]2CO)CC(C)(C)C1 (stereo partly drawn) | 312 | 250 µM | 0.8 µM |  |  |  | 
CCCOc1ccc(CCCN2C[C@H](O)[C@@H](O)[C@H](O)[C@H]2CO)cc1 | >2500 | > 500 µM | 0.2 µM | > 500 µM | >1000 | 0.5 µM | 
CCCCCC#CCCN1C[C@H](O)[C@@H](O)[C@H](O)[C@H]1CO |  | > 500 µM | > 100 µM |  |  |  | 
COc1ccc(OCCCCCCN2C[C@H](O)[C@@H](O)[C@H](O)[C@H]2CO)cc1 | >500 | > 500 µM | 1 µM | > 500 µM | >125 | 4 µM | 
CCC(CC)OCCCCCCN1C[C@H](O)[C@@H](O)[C@H](O)[C@H]1CO | 150 | 450 µM | 3 µM |  |  |  | 
OC[C@@H]1[C@@H](O)[C@H](O)[C@@H](O)CN1CCCc1ccccc1OC1CCCCC1 | >175 | 420 µM | 24 µM |  |  |  | 
OC[C@@H]1[C@@H](O)[C@H](O)[C@@H](O)CN1CCCCCCOc1c(F)cc(F)cc1F | >100 | > 500 µM | 5 µM |  |  |  | 
CCCCC1CCC(OCCCCCCN2C[C@H](O)[C@@H](O)[C@H](O)[C@H]2CO)CC1 (stereo partly drawn) | 106 | 190 µM | 1.8 µM |  |  |  | 
OC[C@@H]1[C@@H](O)[C@H](O)[C@@H](O)CN1CCCCCCOC1CCCCC1C1CCCCC1 (stereo partly drawn) | 400 | 200 µM | 0.5 µM |  |  |  | 
CC/C=C\CCCCCN1C[C@H](O)[C@@H](O)[C@H](O)[C@H]1CO | >45 | > 500 µM | 11 µM |  |  |  | 
CC1CCCC(OCCCCCCN2C[C@H](O)[C@@H](O)[C@H](O)[C@H]2CO)C1 (stereo partly drawn) | >1667 | > 500 µM | 0.3 µM |  |  |  | 
OC[C@@H]1[C@@H](O)[C@H](O)[C@@H](O)CN1CCCCCCOc1ccc(OC(F)(F)F)cc1 | >385 | > 500 µM | 1.3 µM | > 500 µM | >833 | 0.6 µM | 
Cc1ccccc1OCCCCCCN1C[C@H](O)[C@@H](O)[C@H](O)[C@H]1CO | >1250 | > 500 µM | 0.4 µM | 450 µM | 900 | 0.5 µM | 
Cc1cccc(OCCCCCCN2C[C@H](O)[C@@H](O)[C@H](O)[C@H]2CO)c1.Cl | >1250 |  |  |  |  |  | 0.4 µM

Source: ChEMBL document CHEMBL2163238, “Design, synthesis, and biological evaluation of N-alkylated deoxynojirimycin (DNJ) derivatives for the treatment of dengue virus infection” (J Med Chem, 2012)
